Bioassay records as filed in PubChem BioAssay.
Only a selection was taken, and hits are over-represented in it overall.
KDM4C inh: inhibitors of GASC-1 (KDM4C) histone demethylase, primary screen, biochemical, single concentration HTS; Lysine-specific demethylase 4C (Homo sapiens), Q9H3R0; GST-KDM4C 2-372, H3K9me3 peptide, LANCE TR-FRET; inhibition, % at 12.5 µM; 96,000 compounds, 0.15% hits; AID 720574, 2013;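 active = mean replicate inhibition above about 25%, with at least 55% of replicates also reaching it, limit read from the data, passing the limit was not always enough; inconclusive = only one of those two conditions met; inactive = neither condition met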
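Compound: one test concentration per compound; Material: GST-GASC-1 enzyme fragment 2-372; Amount: GASC-1 enzyme at 10 nM final in reaction; Also added: H3K9me3 peptide substrate, Fe(II), 2-oxoglutarate; Technique: LANCE TR-FRET; Times: 30 min demethylation and 1 h detection at room temperature.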
IDH1 mut inh: inhibitors of IDH1 R132H reductase, primary screen, biochemical, plate reader, single point; 70,000 compounds, 0.18% hits; inhibition, % at 10 µM; diaphorase/resazurin fluorescence, 60 min; Isocitrate dehydrogenase [NADP] cytoplasmic (Homo sapiens), O75874; AID 624101, 2012; in the data active = inhibition above about 34%; inconclusive = no clear call, values can overlap the other calls; inactive = below about 11%;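 also: 0% = DMSO and 100% = no enzyme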
Target sequence (O75874 whole entry R132H): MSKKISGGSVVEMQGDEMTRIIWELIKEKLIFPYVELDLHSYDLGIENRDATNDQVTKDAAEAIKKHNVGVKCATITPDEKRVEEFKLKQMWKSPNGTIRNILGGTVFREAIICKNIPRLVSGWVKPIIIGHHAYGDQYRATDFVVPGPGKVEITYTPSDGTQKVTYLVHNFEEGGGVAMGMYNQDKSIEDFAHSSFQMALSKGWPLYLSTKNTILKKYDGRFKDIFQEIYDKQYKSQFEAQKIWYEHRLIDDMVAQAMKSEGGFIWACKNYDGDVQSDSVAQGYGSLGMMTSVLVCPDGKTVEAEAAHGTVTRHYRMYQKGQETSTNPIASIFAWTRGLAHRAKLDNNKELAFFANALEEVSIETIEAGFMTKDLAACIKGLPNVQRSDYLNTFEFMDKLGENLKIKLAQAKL
T cruzi growth-1: T. cruzi intracellular proliferation inhibitors, primary screen, cell-based, beta-gal Tulahuen parasites, NIH3T3 host, luminescence; 77,000 compounds, 5.9% hits; T. cruzi beta-gal in NIH3T3, GalScreen luminescence, 90 h; inhibition, % at 8.34 µM; AID 624255, 2012;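 active = mean inhibition above about 93%, with at least 55% of replicates each passing it, limit read from the data, passing the limit was not always enough; inconclusive = only one of those two conditions holds; inactive = neither condition holds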
T cruzi growth-2: T. cruzi intracellular proliferation inhibitors, confirmation, cell-based, NIH3T3 host, beta-gal parasite, luminescence, cherry-pick. shares compounds with T cruzi growth-1. AID 651739, 2012. 5,600 compounds, 72% hits. T. cruzi beta-gal in NIH3T3, GalScreen luminescence, 90 h. inhibition, % at 8.35 µM;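 active = mean replicate inhibition above about 95% and at least 55% of replicates individually reaching it, limit read from the data; inconclusive = only one of the two criteria is met; inactive = neither criterion is met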
T cruzi growth-3: inhibitors of intracellular T. cruzi replication, confirmation, NIH3T3 host cells, beta-gal parasites, cherry-pick, set 2 | shares compounds with T cruzi growth-1 | T. cruzi beta-gal in NIH3T3, GalScreen luminescence, 90 h | inhibition, % at 2.09 µM | 5,600 compounds, 21% hits;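 active = mean inhibition above about 95%, with at least 55% of replicates also reaching it, limit read from the data; inconclusive = meets just one of the two conditions; inactive = meets neither condition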;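 also: plate controls were neutral control median for no effect and positive control median for full effect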
NIH3T3 tox: cytotoxicity in mouse NIH/3T3 fibroblasts, confirmation, cytotoxicity control for T. cruzi proliferation inhibitor project, cell-based, cherry-pick, single point; shares compounds with T cruzi growth-1; NIH/3T3 viability, CellTiter-Glo ATP luminescence, 90 h; cytotoxicity (signal decrease), % at 8.35 µM; 5,600 compounds, 14% hits;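 active = mean signal decrease across replicates above about 35% based on untreated-well scatter, with enough replicates individually passing, limit read from the data; inconclusive = no rule stated though some were filed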;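 also: 0% = median of neutral control wells and 100% = median of positive control wells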
NIH3T3 tox 2: NIH/3T3 fibroblast cytotoxicity, confirmation, cytotoxicity control, cell-based, cherry-pick, single point, set 2; inhibition, % at 24.9 µM; AID 651744, 2012; shares compounds with T cruzi growth-1; 5,600 compounds, 56% hits; NIH/3T3 viability, CellTiter-Glo ATP luminescence, 90 h;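 active = mean loss of cell viability signal at or above a set limit, and enough replicates individually reaching it; inconclusive = meets only the mean limit or only the replicate share; inactive = meets neither condition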;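 also: 0% = median of neutral control wells and 100% = median of positive control wells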
* hit, by the source's call; ? = inconclusive; . = not tested or not shown.

SMILES | KDM4C inh | IDH1 mut inh | T cruzi growth-1 | T cruzi growth-2 | T cruzi growth-3 | NIH3T3 tox | NIH3T3 tox 2
COC(=O)Cn1c(=O)n(Cc2ccco2)c(=O)c2c3c(sc21)CCCC3 | . | 0 | . | . | . | . | .
C[C@@H]1CN([C@H](C)CO)C(=O)Cc2cc(NC(=O)Nc3cccc4ccccc34)ccc2O[C@@H]1CN(C)Cc1ccc2c(c1)OCO2 | -2 | . | 103* | 107* | 93 | ? | 72*
COC(=O)c1ccccc1NC(=O)CCSc1ccc(C)cc1 | . | 0 | . | . | . | . | .
Cc1ccc(-c2noc(CCC(=O)NC(C)(C)C)n2)cc1 | . | 0 | . | . | . | . | .
C[C@@H]1CN([C@@H](C)CO)C(=O)c2cccc(NC(=O)c3ccc(-c4nccs4)cc3)c2O[C@H]1CN(C)Cc1ccc(C(=O)Nc2ccccc2N)cc1 | -1 | . | 82 | . | . | . | .
Cc1ccc(S(=O)(=O)N(C)C[C@H]2OCCCC[C@H](C)Oc3ccc(NS(=O)(=O)c4ccc(F)cc4)cc3C(=O)N([C@@H](C)CO)C[C@@H]2C)cc1 | -1 | . | 115* | 104* | 84 | -22 | -23
C[C@@H]1CCCCO[C@H](CN(C)Cc2ccccc2)[C@@H](C)CN([C@@H](C)CO)C(=O)c2cc(NC(=O)c3ccccc3)ccc2O1 | 0 | 1 | 78 | . | . | . | .
C[C@@H]1CCCCO[C@H](CN(C)C(=O)Nc2cccc3ccccc23)[C@H](C)CN([C@@H](C)CO)C(=O)c2cc(NC(=O)c3ccccc3)ccc2O1 | -1 | 0 | 101* | 109* | 70 | -7 | -5
Cc1cccc(-c2ccc([C@H]3[C@@H](CO)N4CCCCN(Cc5cccnc5)C[C@@H]34)cc2)c1 | 0 | . | 120* | ? | 74 | 22 | 103*
CCS(=O)(=O)N1CCC2(CC1)CN(Cc1ccc3c(c1)OCO3)[C@@H](CO)c1c2c2ccc(OC)cc2n1C | 0 | . | . | . | . | . | .
C/C=C/c1ccc2c(c1)O[C@H](CN(C)C(=O)Nc1ccc(C(F)(F)F)cc1)[C@@H](C)CN([C@@H](C)CO)S2(=O)=O | -1 | -1 | 101* | 88 | 81 | 73* | 98*
CN1[C@@H]2c3ccc(-c4cccc(F)c4)c(=O)n3C[C@H]1[C@H](CO)[C@H]2C(=O)Nc1nccs1 | 8 | . | -37 | . | . | . | .
CO[C@H]1CN(C)C(=O)c2ccc(NC(C)=O)cc2OC[C@@H](C)N(C(=O)c2ccncc2)C[C@H]1C | 1 | 0 | 12 | . | . | . | .
CC(C)CC#Cc1ccc2c(c1)O[C@@H](CN(C)C(=O)Cc1ccncc1)[C@@H](C)CN([C@H](C)CO)S2(=O)=O | 3 | 3 | 84 | . | . | . | .
CS(=O)(=O)N1[C@H](C#N)[C@@H](c2ccc(C#CC3CCCCC3)cc2)[C@@H]1CO | -2 | . | 89 | . | . | . | .
CC(C)C#Cc1ccc2c(c1)O[C@H](CN(C)C(=O)C1CCC1)[C@H](C)CN([C@H](C)CO)S2(=O)=O | 0 | . | 82 | . | . | . | .
C[C@H](CO)N1C[C@H](C)[C@@H](CN(C)Cc2ccc(-c3ccccc3)cc2)Oc2ccc(NC(=O)Nc3ccc(C(F)(F)F)cc3)cc2C1=O | -1 | . | ? | . | . | . | .
CN1CCN(C(=O)C[C@H]2CC[C@H](NC(=O)c3ccc4c(c3)OCO4)[C@@H](CO)O2)CC1 | 0 | 0 | -29 | . | . | . | .
C[C@@H]1CCCCO[C@@H](CN(C)Cc2ccccc2)[C@H](C)CN([C@H](C)CO)C(=O)c2cc(NC(=O)c3ccccc3)ccc2O1 | 0 | . | ? | 114* | 64 | -7 | 55*
CC(C)CC#Cc1cnc2c(c1)C(=O)N([C@H](C)CO)C[C@H](C)[C@@H](CN(C)Cc1ccc(F)cc1)O2 | -1 | -2 | 48 | . | . | . | .
O=C(C[C@@H]1CC[C@@H]2[C@H](COC[C@@H](O)CN2Cc2ccc(Oc3ccccc3)cc2)O1)N1CCN(c2ccccc2)CC1 | -1 | . | 96* | 98* | 67 | 11 | 32*
O=C(CSc1nc(O)cc(=O)[nH]1)N(c1ccccc1)c1ccccc1 | . | 0 | . | . | . | . | .
C[C@@H]1CCCCO[C@H](CN(C)Cc2ccc(Cl)c(Cl)c2)[C@@H](C)CN([C@H](C)CO)C(=O)c2cc(NS(=O)(=O)c3cccs3)ccc2O1 | 0 | . | 116* | 105* | 2 | 9 | 57*
COc1ccc(CN(C)C[C@@H]2OCCCC[C@H](C)Oc3ccc(NC(=O)Nc4ccc(OC)cc4)cc3C(=O)N([C@H](C)CO)C[C@@H]2C)cc1 | . | -1 | 99* | 104* | 105* | 17 | 104*
C/C=C/c1ccc([C@H]2[C@@H](CO)N(S(C)(=O)=O)[C@@H]2CN(CC)C(C)=O)cc1 | 0 | . | 40 | . | . | . | .
SMILES | KDM4C inh | IDH1 mut inh | T cruzi growth-1 | T cruzi growth-2 | T cruzi growth-3 | NIH3T3 tox | NIH3T3 tox 2
C[C@H]1CN([C@@H](C)CO)S(=O)(=O)c2ccc(C#Cc3ccc(F)cc3)cc2O[C@H]1CN(C)C(=O)NC1CCCCC1 | 1 | . | 71 | . | . | . | .
C[C@@H]1CN([C@@H](C)CO)S(=O)(=O)c2ccc(C#Cc3cccc(F)c3)cc2O[C@H]1CN(C)S(=O)(=O)c1ccccc1F | -3 | -2 | 112* | 110* | ? | 8 | 34*
OC[C@@H]1Nc2ccc(-c3cccc(F)c3)cc2[C@H]2[C@@H]1CCN2Cc1ccc(F)cc1 | -2 | . | 103* | 108* | 115* | 26 | 103*
C[C@@H]1CN([C@@H](C)CO)C(=O)c2cc(NS(=O)(=O)c3cccs3)ccc2O[C@@H](C)CCCCO[C@@H]1CN(C)Cc1ccc(C(F)(F)F)cc1 | 0 | 1 | ? | 102* | 118* | -24 | 63*
COc1ccccc1S(=O)(=O)N[C@H]1CC[C@H](CC(=O)NCc2cccc(F)c2)O[C@@H]1CO | 0 | 0 | 13 | . | . | . | .
COc1ccccc1-c1cnc2c(c1)C(=O)N([C@@H](C)CO)C[C@H](C)[C@H](CN(C)Cc1cccc(F)c1)O2 | -3 | 0 | 71 | . | . | . | .
O=C(CCCN1C(=O)c2ccccc2C1=O)Nc1ccccc1Cl | . | 0 | . | . | . | . | .
O=C(Nc1cccc(F)c1)N1CC(=O)N2[C@H](CO)[C@H](c3ccc(-c4ccc(F)cc4)cc3)[C@H]2C1 | 0 | . | . | . | . | . | .
